The test system of one assay is HeLa. The experiment in a line: Cytotoxicity against human HeLa cells expressing telomerase after 96 hrs by MTT assay. The assay is classed as functional, cell-based. The essentials: (§1)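 Cells grown in DMEM with 10% heat-inactivated FCS, penicillin/streptomycin, 37 °C, 5% CO2. Plated at 10000 cells/well and left overnight, then exposed to eight serial dilutions in triplicate for 96 h. MTT added to 0.8 mg/mL final for 2 h, formazan dissolved in DMSO, absorbance read at 540 nm. IC50 from sigmoidal dose-response fits.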
A general note: Tetrazolium dyes change colour on reduction, which living cells bring about.

The species entered for assay [1] is Homo sapiens. Nature of the assay: Binding affinity to human telomeric DNA sequence assessed as stabilization of G-quadruplex at 10 uM by thermal denaturation. The essentials:
(§2)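 Fluorescence melting in a LightCycler of 0.25 µM telomeric oligonucleotide HTS (5'-FAM, 3'-methyl red) in LiP buffer (10 mM LiOH, 50 mM KCl, pH 7.4 with H3PO4). Samples were denatured at 95 °C for 5 min, then cooled and reheated at 0.5 °C/min in 1 °C steps with 2 min equilibration per step. Excitation 488 nm, emission 520 nm. ΔTm was taken relative to ligand-free DNA.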

In assay [2] the target is Telomerase reverse transcriptase (Homo sapiens, UniProt O14746). Nature of the assay: Inhibition of telomerase in human JR8 cells by TRAP assay. In kind it is cell-based. The essentials: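 Telomerase source was a CHAPS lysate of exponentially growing JR8 cells (500 ng protein per reaction). Elongation 30 min at 30 °C, then 30 PCR cycles. Products run on 10% PAGE with phosphorimager read-out, in triplicate. Drug levels kept below those inhibiting Taq.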

Assay [3] addresses DNA polymerase I, thermostable (Thermus aquaticus, UniProt P19821). Nature of the assay: Inhibition of Taq polymerase. The essentials: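 PCR with 2.5 ng pBR322 template and primers Tup/Tdown (0.5 µM) amplifying plasmid bases 906-1064. Compounds tested from 20 nM to 40 µM. Run 25 cycles of 94 °C, 65 °C and 72 °C (30 s each). Products resolved on 2% agarose in TBE and stained with ethidium bromide.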

Assay [4] is filed under the species Homo sapiens. The experiment in a line: Binding affinity to human telomeric DNA sequence assessed as stabilization of G-quadruplex at 1 uM by thermal denaturation. The method in brief:
as §2

A short description of assay [5]: Cytotoxicity against human 293T cells expressing telomerase after 96 hrs by MTT assay. In kind it is cell-based. The note with it: HEK-293T. The method in brief:
as §1

The structures appear in SMILES notation.

As usually defined, the IC50 is the midpoint of a concentration-inhibition curve. As a reminder, the ΔTm is the shift of the melting midpoint relative to a reference. A word on the EC50: it is the concentration that produces a half-maximal response. A lower EC50 goes with higher potency in that assay.

Chain of DNA polymerase I, thermostable (P19821 whole entry): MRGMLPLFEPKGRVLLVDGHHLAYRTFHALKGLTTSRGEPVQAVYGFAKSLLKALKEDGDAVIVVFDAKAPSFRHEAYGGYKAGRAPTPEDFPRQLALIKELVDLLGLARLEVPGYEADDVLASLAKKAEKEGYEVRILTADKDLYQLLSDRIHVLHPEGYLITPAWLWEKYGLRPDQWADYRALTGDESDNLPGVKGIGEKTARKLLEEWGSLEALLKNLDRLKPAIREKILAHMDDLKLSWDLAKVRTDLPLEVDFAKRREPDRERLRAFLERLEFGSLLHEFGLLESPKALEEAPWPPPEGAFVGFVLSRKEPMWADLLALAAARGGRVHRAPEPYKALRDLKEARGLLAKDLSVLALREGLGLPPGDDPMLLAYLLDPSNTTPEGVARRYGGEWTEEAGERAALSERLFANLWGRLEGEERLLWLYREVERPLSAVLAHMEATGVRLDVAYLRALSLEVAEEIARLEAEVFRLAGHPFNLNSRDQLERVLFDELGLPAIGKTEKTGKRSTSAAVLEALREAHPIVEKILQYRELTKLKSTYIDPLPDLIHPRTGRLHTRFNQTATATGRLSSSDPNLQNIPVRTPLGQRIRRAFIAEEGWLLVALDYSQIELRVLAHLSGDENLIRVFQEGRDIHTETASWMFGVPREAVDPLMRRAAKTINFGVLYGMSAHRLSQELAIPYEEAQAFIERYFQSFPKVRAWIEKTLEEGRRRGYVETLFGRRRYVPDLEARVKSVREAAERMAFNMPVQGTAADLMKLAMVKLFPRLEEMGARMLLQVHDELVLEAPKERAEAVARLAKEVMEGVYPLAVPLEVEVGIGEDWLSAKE
Chain of Telomerase reverse transcriptase (O14746 whole entry): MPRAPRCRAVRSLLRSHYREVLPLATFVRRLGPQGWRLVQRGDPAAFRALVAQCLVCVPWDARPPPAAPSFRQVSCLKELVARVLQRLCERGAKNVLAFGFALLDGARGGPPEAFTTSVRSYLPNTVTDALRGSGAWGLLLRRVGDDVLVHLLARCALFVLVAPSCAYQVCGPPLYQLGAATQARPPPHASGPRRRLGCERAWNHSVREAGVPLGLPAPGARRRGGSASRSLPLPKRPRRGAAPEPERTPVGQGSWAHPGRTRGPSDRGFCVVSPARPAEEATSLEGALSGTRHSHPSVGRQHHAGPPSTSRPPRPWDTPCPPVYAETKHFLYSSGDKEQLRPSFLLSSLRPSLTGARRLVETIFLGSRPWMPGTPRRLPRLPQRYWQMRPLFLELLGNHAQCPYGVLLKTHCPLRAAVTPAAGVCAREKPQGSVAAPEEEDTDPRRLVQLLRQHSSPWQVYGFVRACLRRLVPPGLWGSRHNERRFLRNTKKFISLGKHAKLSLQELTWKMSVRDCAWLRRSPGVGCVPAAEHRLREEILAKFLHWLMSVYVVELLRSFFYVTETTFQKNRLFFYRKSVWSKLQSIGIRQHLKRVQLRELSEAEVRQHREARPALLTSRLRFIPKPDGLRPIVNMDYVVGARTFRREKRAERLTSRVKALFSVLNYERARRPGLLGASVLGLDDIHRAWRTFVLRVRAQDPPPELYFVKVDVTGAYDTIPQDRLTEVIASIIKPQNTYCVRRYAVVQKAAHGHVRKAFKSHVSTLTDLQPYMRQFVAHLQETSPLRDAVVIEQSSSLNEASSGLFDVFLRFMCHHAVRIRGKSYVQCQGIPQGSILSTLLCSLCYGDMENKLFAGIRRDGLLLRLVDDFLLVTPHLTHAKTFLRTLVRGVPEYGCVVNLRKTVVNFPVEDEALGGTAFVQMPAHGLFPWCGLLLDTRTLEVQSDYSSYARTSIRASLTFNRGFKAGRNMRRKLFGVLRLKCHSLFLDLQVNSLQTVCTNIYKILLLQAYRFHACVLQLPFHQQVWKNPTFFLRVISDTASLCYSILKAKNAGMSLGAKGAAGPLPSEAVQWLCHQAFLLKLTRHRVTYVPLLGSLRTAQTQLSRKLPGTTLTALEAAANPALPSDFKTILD

`NCCC(=O)Nc1ccc2c(c1)C(=O)c1cc(NC(=O)CCN)ccc1C2=O`: the IC50 amounted to 57 µM with HeLa and 79 µM in assay [5]. The values for the ΔTm in the assay filed under Homo sapiens [1] and in the assay listed under Homo sapiens [4] were 23.4 °C and 11.3 °C, respectively. For the same molecule, the 50% effective concentration (EC50) worked out at 1.2 µM in assay [2] and 10 µM in assay [3].
Turning to `C[C@H](N)C(=O)NCCC(=O)Nc1ccc2c(c1)C(=O)c1cc(NC(=O)CCNC(=O)[C@H](C)N)ccc1C2=O`, the half-inhibitory concentration (IC50) in the assay on HeLa was 64 µM; in assay [5], more than 100 µM. For the same molecule, the figures for the shift in melting temperature (ΔTm) in the assay listed under Homo sapiens [1] and in the assay listed under Homo sapiens [4] were 9 °C and 0.3 °C, respectively. Also, the EC50 in assay [2] was 15 µM; in assay [3], more than 40 µM.
Regarding `NCCNC(=O)c1ccc2c(c1)C(=O)c1ccc(C(=O)NCCN)cc1C2=O`, the values for the half-maximal inhibitory concentration (IC50) (in the assay with HeLa; in assay [5]) were 40 µM and 86 µM, respectively. Further, the ΔTm is 9 °C in the assay listed under Homo sapiens [1] and 2 °C in the assay filed under Homo sapiens [4]. The EC50 in assay [2] was 5 µM; in assay [3], 20 µM.
For the molecule `O=C(CNC(=O)[C@@H]1CCCN1)Nc1ccc2c(c1)C(=O)c1ccc(NC(=O)CNC(=O)[C@@H]3CCCN3)cc1C2=O`, the results for the 50% inhibitory concentration (IC50) (in the assay on HeLa; in assay [5]) were 33 µM and more than 100 µM, respectively. In addition, the thermal shift (ΔTm) in the assay listed under Homo sapiens [1] was determined as 15.6 °C; in the assay listed under Homo sapiens [4] it was 6.1 °C. For the same molecule, the half-maximal effective concentration (EC50) in assay [2] is 10 µM; in assay [3] it was more than 40 µM.
Turning to `NCCCC[C@H](N)C(=O)NCCNC(=O)c1ccc2c(c1)C(=O)c1cc(C(=O)NCCNC(=O)[C@@H](N)CCCCN)ccc1C2=O`, the half-maximal inhibitory concentration (IC50) in the assay on HeLa is 84 µM; in assay [5], more than 100 µM. For the same molecule, the values for the ΔTm in the assay listed under Homo sapiens [1] and in the assay filed under Homo sapiens [4] were 14.7 °C and 5.2 °C, respectively. The results for the half-maximal effective concentration (EC50) in assay [2] and in assay [3] were 3 µM and more than 40 µM, respectively.
As to `N=C(N)NCCC[C@H](N)C(=O)NCCNC(=O)c1ccc2c(c1)C(=O)c1ccc(C(=O)NCCNC(=O)[C@@H](N)CCCNC(=N)N)cc1C2=O`, the IC50 in the assay on HeLa is 85 µM; in assay [5], more than 100 µM. The figures for the ΔTm in the assay filed under Homo sapiens [1] and in the assay filed under Homo sapiens [4] were 16.4 °C and 5.2 °C, respectively. The EC50 in assay [2] worked out at 1.5 µM; in assay [3], 10 µM.
`NCC(=O)NCC(=O)Nc1ccc2c(c1)C(=O)c1ccc(NC(=O)CNC(=O)CN)cc1C2=O`: the figures for the IC50 (with HeLa; in assay [5]) were 39 µM and more than 100 µM, respectively. In addition, the shift in melting temperature (ΔTm) was 8.6 °C in the assay listed under Homo sapiens [1] and 0.4 °C in the assay filed under Homo sapiens [4]. In addition, the EC50 is 5 µM in assay [2] and more than 40 µM in assay [3].
Consider `NCCCC[C@H](N)C(=O)NCC(=O)Nc1ccc2c(c1)C(=O)c1ccc(NC(=O)CNC(=O)[C@@H](N)CCCCN)cc1C2=O`, for which the half-inhibitory concentration (IC50) is 27 µM in the assay on HeLa and 34 µM in assay [5]. Also, the ΔTm in the assay listed under Homo sapiens [1] was more than 17 °C; in the assay filed under Homo sapiens [4], 12 °C. In addition, the EC50 in assay [2] is 0.8 µM; in assay [3] it was 5 µM.
For `NCCCC[C@H](N)C(=O)NCCNC(=O)c1ccc2c(c1)C(=O)c1ccc(C(=O)NCCNC(=O)[C@@H](N)CCCCN)cc1C2=O`, the half-maximal inhibitory concentration (IC50) in the assay with HeLa is 100 µM; in assay [5] it was more than 100 µM. In addition, the ΔTm amounted to 15.9 °C in the assay filed under Homo sapiens [1] and 7.9 °C in the assay filed under Homo sapiens [4]. Further, the concentration for a half-maximal effect (EC50) in assay [2] stood at 0.8 µM; in assay [3], 10 µM.
In the case of `NCC(=O)Nc1ccc2c(c1)C(=O)c1ccc(NC(=O)CN)cc1C2=O`, the 50% inhibitory concentration (IC50) is 76 µM in the assay with HeLa and more than 100 µM in assay [5]. In addition, the shift in melting temperature (ΔTm) was 3.6 °C in the assay listed under Homo sapiens [1] and 0.1 °C in the assay listed under Homo sapiens [4]. In addition, the results for the EC50 in assay [2] and in assay [3] were 25 µM and more than 40 µM, respectively.
As to `NCCCC[C@H](N)C(=O)NCCC(=O)Nc1ccc2c(c1)C(=O)c1ccc(NC(=O)CCNC(=O)[C@@H](N)CCCCN)cc1C2=O`, the IC50 is 100 µM in the assay on HeLa and more than 100 µM in assay [5]. Also, the shift in melting temperature (ΔTm) stood at 17.2 °C in the assay filed under Homo sapiens [1] and 6.6 °C in the assay listed under Homo sapiens [4]. The EC50 came to 0.8 µM in assay [2] and 10 µM in assay [3].
As for `NCCNC(=O)c1ccc2c(c1)C(=O)c1cc(C(=O)NCCN)ccc1C2=O`, the IC50 (in the assay on HeLa; in assay [5]) was 100 µM in each case. Further, the ΔTm came to 12.9 °C in the assay listed under Homo sapiens [1] and 3.3 °C in the assay listed under Homo sapiens [4]. For the same molecule, the figures for the EC50 in assay [2] and in assay [3] were 15 µM and more than 40 µM, respectively.

These data come from ChEMBL document CHEMBL1140074, “Aminoacyl-anthraquinone conjugates as telomerase inhibitors: synthesis, biophysical and biological evaluation” (J Med Chem, 2008).
